Assays:
[1] = system: Trichophyton rubrum; assay: Antifungal activity against Trichophyton rubrum; format: functional
[2] = system: Microsporum canis; assay: Antifungal activity against Microsporum canis; format: functional
[3] = system: Saprolegnia; assay: Antifungal activity against Saprolegnia species; format: functional
[4] = system: Trichophyton mentagrophytes; assay: Compound was tested for antifungal activity against Trichophyton mentagrophytes
[5] = system: Phialophora verrucosa; assay: Antifungal activity against Phialophora verrucosa; format: functional
[6] = system: Candida albicans; assay: Antifungal activity against Candida albicans; format: functional
[7] = system: Mucor; assay: Antifungal activity against Mucor species; format: functional
[8] = system: Erysipelothrix rhusiopathiae; assay: Antibacterial activity against Erysipelothrix insidiosa; format: functional
[9] = Ratio of animals cured to that of animals infected, tested in vivo for antifungal activity against vaginal candidosis in rat; 1/2
[10] = system: Cryptococcus neoformans; assay: Antifungal activity against Cryptococcus neoformans; format: functional
[11] = system: Candida tropicalis; assay: Antifungal activity against Candida tropicalis; format: functional
[12] = system: Sporothrix schenckii; assay: Antifungal activity against Sporothrix schenck ii; format: functional
[13] = system: Streptococcus pyogenes; assay: Antibacterial activity against Streptococcus pyogenes; format: functional
[14] = system: Aspergillus fumigatus; assay: Antifungal activity against Aspergillus fumigatus; format: functional
[15] = system: Staphylococcus haemolyticus; assay: Antibacterial against Staphylococcus hemolyticus; format: functional
[16] = system: Saprolegnia; assay: compound was tested for antifungal activity against Saprolegnia species; format: functional
[17] = system: Trichophyton benhamiae; assay: Antifungal activity against Trichophyton mentagrophytes; format: functional, trychophyton mentagrophytes
[18] = Ratio of animals cured to that of animals infected, tested in vivo for antifungal activity against cutaneous candidosis in guinea pig; 0/2; format: functional
[19] = Ratio of animals cured to that of animals […], Tested in vivo for antifungal activity against vaginal candidosis in rat; 2/4; format: functional
[20] = Ratio of animals cured to that of animals infected, tested in vivo for antifungal activity against vaginal candidosis in rat; 0/2
[21] = Ratio of animals cured to that of animals infected, tested in vivo for antifungal activity against cutaneous candidosis in guinea pig; 3/4; format: functional
[22] = Ratio of animals cured to that of animals […], Tested in vivo for antifungal activity against vaginal candidosis in rat; 1/2; format: functional
[23] = Ratio of animals cured to that of animals infected, tested in vivo for antifungal activity against cutaneous candidosis in guinea pig; 2/2; format: functional
[24] = Ratio of animals cured to that of animals infected, tested in vivo for antifungal activity against vaginal candidosis in rat; 0/2; format: functional
Summary of the method: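 Rat experimental vaginal candidosis. Compounds were given orally as a suspension in polyethylene glycol 200 at 10 mg/kg/day for 14 consecutive days.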

[25] = Ratio of animals cured to that of animals infected, tested in vivo for antifungal activity against cutaneous candidosis in guinea pig; 1/2; format: functional
[26] = Ratio of animals cured to that of animals […], Tested in vivo for antifungal activity against vaginal candidosis in rat; 0/2; format: functional
[27] = system: Phialophora verrucosa; assay: compound was tested for antifungal activity against Phialophora verrucosa; format: functional
[28] = Ratio of animals cured to that of animals infected, tested in vivo for antifungal activity against vaginal candidosis in rat; 2/4
[29] = Ratio of animals cured to that of animals […], Tested in vivo for antifungal activity against vaginal candidosis in rat; 0/6; format: functional
[30] = Ratio of animals cured to that of animals infected, tested in vivo for antifungal activity against cutaneous candidosis in guinea pig; 4/13; format: functional

SMILES | Inhibition [1] | Inhibition [2] | Inhibition [3] | Inhibition [5] | Inhibition [6] | Inhibition [7] | Inhibition [8] | Inhibition [10] | Inhibition [11] | Inhibition [12] | Inhibition [13] | Inhibition [14] | Inhibition [15] | Inhibition [17] | Ratio [18] | other results
Cc1ccc(C2COC(Cn3ccnc3)(c3ccc(Br)cc3)O2)cc1 (configuration not stated) | <1 µg/mL | <1 µg/mL | 100 µg/mL | 100 µg/mL | 10 µg/mL | 10 µg/mL | 1 µg/mL | 10 µg/mL | >100 µg/mL | 100 µg/mL | 10 µg/mL | <1 µg/mL | 10 µg/mL | – | – | Inhibition [4]: 10 µg/mL; Ratio [9]: 1
Clc1ccc(C2COC(Cn3ccnc3)(c3ccccc3)O2)c(Cl)c1 (configuration not stated) | <1 µg/mL | 10 µg/mL | – | 100 µg/mL | >100 µg/mL | 100 µg/mL | 10 µg/mL | 10 µg/mL | >100 µg/mL | 10 µg/mL | 1 µg/mL | 10 µg/mL | 10 µg/mL | <1 µg/mL | 0 | Inhibition [16]: 100 µg/mL
COc1ccc(CCC2COC(Cn3ccnc3)(c3ccc(Cl)cc3Cl)O2)cc1 (configuration not stated) | <1 µg/mL | 1 µg/mL | 100 µg/mL | 100 µg/mL | 100 µg/mL | 100 µg/mL | <1 µg/mL | 1 µg/mL | 10 µg/mL | 10 µg/mL | <1 µg/mL | <1 µg/mL | 100 µg/mL | <1 µg/mL | 0 | Ratio [19]: 0.5
Clc1ccc(C2(Cn3ccnc3)OCC(c3ccc(Br)cc3)O2)c(Cl)c1 (configuration not stated) | <1 µg/mL | <1 µg/mL | 100 µg/mL | 100 µg/mL | 100 µg/mL | 10 µg/mL | 1 µg/mL | <1 µg/mL | 10 µg/mL | 10 µg/mL | 1 µg/mL | <1 µg/mL | 10 µg/mL | <1 µg/mL | – | Ratio [20]: 0; Ratio [21]: 0.75
Clc1ccc(C2(Cn3ccnc3)OCC(c3ccccc3Cl)O2)cc1 (configuration not stated) | <1 µg/mL | 10 µg/mL | 10 µg/mL | 100 µg/mL | >100 µg/mL | 100 µg/mL | 1 µg/mL | 10 µg/mL | >100 µg/mL | >1 µg/mL | 1 µg/mL | 100 µg/mL | 10 µg/mL | <1 µg/mL | – | Ratio [22]: 1; Ratio [23]: 2
Clc1ccc(C2COC(Cn3ccnc3)(c3ccccc3)O2)cc1 (configuration not stated) | <1 µg/mL | <1 µg/mL | 100 µg/mL | 100 µg/mL | >100 µg/mL | 100 µg/mL | 1 µg/mL | 10 µg/mL | 100 µg/mL | 10 µg/mL | 1 µg/mL | 10 µg/mL | 100 µg/mL | <1 µg/mL | – | Ratio [24]: 0; Ratio [25]: 1
Clc1ccc(C2(Cn3ccnc3)OCC(CCc3ccccc3)O2)c(Cl)c1 (configuration not stated) | <1 µg/mL | <1 µg/mL | 100 µg/mL | – | 100 µg/mL | 10 µg/mL | <1 µg/mL | <1 µg/mL | 10 µg/mL | <1 µg/mL | <1 µg/mL | <1 µg/mL | 10 µg/mL | <1 µg/mL | – | Ratio [26]: 0; Inhibition [27]: 100 µg/mL
Clc1ccc(CCC2COC(Cn3ccnc3)(c3ccc(Cl)cc3Cl)O2)cc1 (configuration not stated) | 1 µg/mL | 1 µg/mL | 100 µg/mL | 100 µg/mL | 10 µg/mL | 10 µg/mL | <1 µg/mL | <1 µg/mL | 10 µg/mL | 1 µg/mL | <1 µg/mL | 10 µg/mL | 10 µg/mL | <1 µg/mL | 0 | Ratio [28]: 2
Fc1ccc(C2COC(Cn3ccnc3)(c3ccc(Br)cc3)O2)cc1 (configuration not stated) | <1 µg/mL | <1 µg/mL | 100 µg/mL | 100 µg/mL | 100 µg/mL | <1 µg/mL | 10 µg/mL | 10 µg/mL | 100 µg/mL | 10 µg/mL | <1 µg/mL | <1 µg/mL | 100 µg/mL | <1 µg/mL | – | Ratio [28]: 2; Ratio [25]: 0.5
Clc1ccc(COC(Cn2ccnc2)c2ccc(Cl)cc2Cl)c(Cl)c1 (configuration not stated) [MICONAZOLE] | <1 µg/mL | 1 µg/mL | 10 µg/mL | 100 µg/mL | 10 µg/mL | >100 µg/mL | <1 µg/mL | 1 µg/mL | 100 µg/mL | 1 µg/mL | <1 µg/mL | 10 µg/mL | 10 µg/mL | <1 µg/mL | – | Ratio [29]: 0; Ratio [30]: 0.31

From ChEMBL document CHEMBL1121748, “Antimycotic imidazoles. 5. Synthesis and antimycotic properties of 1-[[2-aryl-4-(arylalkyl)-1,3-dioxolan-2-yl]methyl]-1H-imidazoles” (1981)
